Mdm2 ligase inh: Mdm2 E3 ligase (human) inhibition | cell-based MDM2 ubiquitination luciferase reporter, 2 h; 0 = plate control, 100 = twice control, blank-subtracted | signal enhancement, % at 5 µM | 210,000 compounds, 0.11% hits | AID 1230;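 active = signal enhancement of 30% or more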;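 also: luminescence tracks abundance of the self-degrading MDM2-luciferase fusion protein; higher signal means inhibition of MDM2 E3 ligase activity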
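Assay system: mammalian cells stably expressing self-ubiquitinating, self-degrading MDM2 E3–luciferase fusion. Quantity: 2000 cells in each well. Medium: DMEM culture medium. Compound dosing: single-point 5 µM. Timing: cell settling 4 h, compound treatment 2 h, both 37 °C. Technique: luciferase luminescence. Read-out basis: percent signal gain over controls, blank-subtracted. Benchmarks: plate controls and plate blanks.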
Dynein transport: blocks dynein driven cargo transport along microtubules. 220,000 compounds, 0.47% hits. z-score, hits read low. 3617.4 mouse cells, GR-EGFP nuclear translocation imaging; test concentration mostly 20 µM; stimulated with dexamethasone, 1 µM; hits give low values. AID 1381;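 active = plate z-score of nuclear minus cytoplasmic receptor signal below a set negative limit, without overly bright fluorescence or cell loss, cut at about -3.5 in these data, passing the limit was not always enough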;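 also: z-score of nuclear minus cytoplasmic ring GR-EGFP intensity difference per well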
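Medium: Induction medium lacking tetracycline, stripped serum | Probe or stimulus: 1.0 µM final dexamethasone stimulus | Schedule: 48 h induction, then 1 h compound, then 30 min agonist, 37 °C | Signal: Automated 10x imaging of fixed Hoechst-stained cells | Evaluation: Per-cell GR-EGFP intensity, nucleus versus surrounding cytoplasmic ring, well-averaged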
Mdm2 MdmX PPI: human Mdm2/MdmX binding inhibition; O15151+Q00987; SaOS-2 split-luciferase Mdm2/MdmX complementation, luminescence; inhibition, % at 8 µM; 330,000 compounds, 3% hits; AID 485346;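 active = inhibition of at least 50% at 8 µM in the primary screen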
CHOP UPR activ: activators of apoptotic arm of unfolded protein response (CHOP). activation, % at 10 µM. AID 449763. CHO-CHOP luciferase reporter, UPR activation, luminescence; percent of tunicamycin response over DMSO baseline. 330,000 compounds, 0.34% hits;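 active = at 10 µM dose, activation of 40% or more, normalized to positive control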;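 also: 100% = tunicamycin at 10 µg/mL and 0% = DMSO alone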
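measured by = luciferase luminescence | assay system = CHO-CHOP cells, stable luciferase reporter of PERK-eIF2a-CHOP signalling | amount = 500 reporter cells seeded per well | timing = 6 h compound exposure at 37 °C after overnight seeding | controls = positive tunicamycin 10 µg/mL, negative DMSO alone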
UPR XBP1 act: activators of adaptive arm of unfolded protein response (XBP1); CHO-XBP1 luciferase reporter, IRE1-XBP1 UPR activation, luminescence; percent of tunicamycin response, DMSO as zero; activation, % at 20 µM; 330,000 compounds, 0.33% hits;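 active = versus positive control, 20 µM dose yields 30% or more activation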;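 also: 100% = tunicamycin at 10 µg/mL and 0% = DMSO only wells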
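Assay system: CHO-XBP1 luciferase reporter cells; Schedule: 6 h treatment, 37 °C; Detection: glow luminescence from Steady-Glo reagent; Benchmarks: high control tunicamycin 10 µg/mL final, low control DMSO vehicle only.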
Beta2AR agonist: activates human beta-2 adrenergic receptor causing internalization | P07550 | Am2.2-beta2AR cells, FAP receptor internalization, flow cytometry | response, % (test concentration not listed) | 340,000 compounds, 0.43% hits;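 active = response above a set limit, near 3 SD of response in nonfluorescent compounds, cut at about 42% in these data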
Target sequence (P07550 whole entry, looked up): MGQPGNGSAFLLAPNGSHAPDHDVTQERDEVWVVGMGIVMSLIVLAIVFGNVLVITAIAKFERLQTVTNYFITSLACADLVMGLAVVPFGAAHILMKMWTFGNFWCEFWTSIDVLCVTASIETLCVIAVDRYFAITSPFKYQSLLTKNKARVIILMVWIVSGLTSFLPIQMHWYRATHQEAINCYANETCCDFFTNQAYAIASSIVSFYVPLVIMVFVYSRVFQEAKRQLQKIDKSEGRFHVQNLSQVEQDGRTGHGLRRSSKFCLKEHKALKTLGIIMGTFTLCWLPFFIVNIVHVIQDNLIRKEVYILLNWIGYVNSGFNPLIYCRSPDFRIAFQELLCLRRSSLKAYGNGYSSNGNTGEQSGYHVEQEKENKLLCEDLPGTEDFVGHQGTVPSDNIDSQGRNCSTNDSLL
Mdm2-MdmX conf: confirmation of human Mdm2/MdmX interaction inhibitors; 10,000 compounds, 55% hits; Mdm2-MdmX binding, luminescent assay; inhibition, % at 8 µM; shares compounds with Mdm2 MdmX PPI; in the data active = inhibition above about 40%
FLuc counter: inhibits full-length luciferase, flagging false Mdm2/MdmX hits; shares compounds with Mdm2 MdmX PPI; SaOS-2 full-length luciferase counterscreen, luminescence; inhibition, % at 8 µM; 6,200 compounds, 77% hits;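 active = mean inhibition at 8 µM reaching about 37%, which flags the compound as non-specific, limit read from the data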;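 also: p53-null SaOS-2 cells with luciferase driven by a doxycycline-inducible promoter; compound on cells about two nights before reading with doxycycline added after day one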
The depositor's hits bear a star; . = no result shown. A selection: hits, their analogues and other compounds. The true share with any hit is near 3.7%.

SMILES	Mdm2 ligase inh	Dynein transport	Mdm2 MdmX PPI	CHOP UPR activ	UPR XBP1 act	Beta2AR agonist	Mdm2-MdmX conf	FLuc counter
CCc1cccc2c(C(=O)CN3C(=O)N(C)C4(CCCCC4)C3=O)c[nH]c12	.	.	52.5*	0.9	-0.2	9.9	23.6	.
CCOc1ccc(NS(=O)(=O)c2ccc(-c3ccc(=O)[nH]n3)o2)cc1	.	.	-2.0	-0.7	-3.7	6.2	.	.
CCOc1ccc(/C=C(\C)C(=O)c2c(C)cc(C)[nH]c2=O)cc1	.	.	26.2	0.3	-1.3	-4.0	.	.
Cc1ccc(Cl)cc1N1CCN(CC(=O)Nc2ccc(CN3CCCCC3)cc2)CC1	-7.0	-5.48	69.5*	-2.2	3.0	37.3	43.1*	59.6*
O=C(c1cn(Cc2ccccc2)nc1-c1ccccc1)N1CCN(c2ccccn2)CC1	.	.	52.6*	1.2	-1.5	-14.9	50.0*	71.2*
COc1cc(NC(=O)c2ccccc2)c(OC)cc1NC(=O)CN1C(=O)N(C)C2(CCCCC2)C1=O	.	.	17.1	0.2	-0.6	-3.9	.	.
Cc1ccc(C(=O)n2c3ccccc3c3ccccc32)cc1	-10.5	1.07	51.0*	-0.2	-1.2	-4.3	55.0*	53.4*
COc1ccc(Cc2nnc(N/N=C/c3ccc(O)cc3)[nH]c2=O)cc1OC	-4.0	-0.0843	65.8*	-0.9	-0.8	-10.6	70.2*	24.8
COc1ccc(C2=Nn3c(nnc3-c3ccncc3)SC2)cc1	-6.8	-0.0202	51.8*	-2.3	6.5	-6.6	54.9*	22.4
CCCN(CCC)CCNC(=O)C1CCN(Cc2nc(-c3ccc(Cl)cc3)oc2C)CC1	-38.5	-0.553	87.8*	2.6	0.5	20.1	79.3*	30.3
CCCCC(=O)Nc1ccc(C(=O)Nc2ccc(S(=O)(=O)Nc3ccc(C)cc3)cc2)cc1	4.7	0.155	62.6*	2.0	2.6	0.3	38.9	40.6*
O=C(NC1CCN(Cc2ccccc2)CC1)c1ccc2c(c1)[nH]c(=O)n2Cc1ccc(F)cc1	-3.6	-0.47	40.6	0.9	-4.0	8.9	.	.
COc1ccc(-c2csc(NC(=S)NC(=O)c3ccco3)n2)cc1Br	.	.	82.2*	0.9	9.1	-7.4	55.5*	23.1
COc1ccc(S(=O)(=O)N2CCC(C(=O)NCC(=O)Nc3c(C)cccc3C)CC2)cc1OC	.	.	.	.	.	18.0	.	.
COc1ccc(/C=N/N2C(=O)CSC2=S)cc1	-19.9	-0.696	-5.2	-1.8	-1.9	-0.9	.	.
Cc1ccc(CC(=O)Nc2nc3c(s2)CCCC3)cc1	-14.0	-1.13	86.7*	1.3	1.8	0.8	79.5*	37.3*
N#C/C(=N\Nc1ccc(Cl)cc1)C(=O)c1ccsc1	-14.3	-0.013	68.8*	1.9	-0.3	11.0	38.5	73.6*
Cc1cccc(OCCn2c(-c3ccco3)nc3ccccc32)c1	-4.8	-0.801	-13.1	2.3	2.1	4.1	.	.
CCOc1ccc2nc(Cl)c(/C=C/C(=O)c3ccco3)cc2c1	-10.9	-1.26	53.2*	0.7	-0.7	16.2	7.0	.
O=C(CCn1cnc(-c2ccccc2)c1-c1ccccc1)N/N=C/c1ccc(O)cc1	-13.6	0.321	19.4	0.1	-3.5	0.3	.	.
CCn1c(=O)c2cc(C(=O)NCC(OC)OC)sc2c2ccccc21	.	.	36.6	0.6	1.8	8.1	.	.
C=C1C(=O)O[C@@H]2[C@H]1[C@@H](OC(=O)/C(C)=C/C)C/C(C)=C\C(=O)/C=C(\C)[C@@H]2O	21.1	-3.32	100.3*	13.8	-7.2	16.8	83.4*	51.4*
O=C1Nc2ccc(F)cc2C12OCCO2	.	.	2.4	-0.8	3.8	-7.1	.	.
CC(=O)Nc1ccc(C(=O)CN2C(=O)CSC2=O)cc1	.	.	-4.8	2.1	-3.9	5.2	.	.
CCOC(=O)/C=C1\SC(C)C(=O)N1CC(=O)N(CCC#N)c1ccccc1 (stereo unspecified)	.	.	-27.2	-1.8	-1.4	8.8	.	.
SMILES	Mdm2 ligase inh	Dynein transport	Mdm2 MdmX PPI	CHOP UPR activ	UPR XBP1 act	Beta2AR agonist	Mdm2-MdmX conf	FLuc counter
CC(=O)Nc1ccccc1NC(=O)c1cccc2ccccc12	2.8	0.411	-4.9	0.2	0.6	-1.3	.	.
COc1ccc(C(=O)Oc2ccc(C(=S)N3CCCC3)cc2)cc1OC	5.3	-0.813	4.6	-0.3	-2.4	.	.	.
N#C/C(=N\Nc1ccccc1)C(N)=S	-16.2	-0.478	37.1	1.8	3.6	-4.4	.	.
N#Cc1ccccc1NC(=O)COC(=O)c1ccc(F)cc1F	.	.	-3.1	-0.5	-2.5	-3.8	.	.
O=C(Nc1ccccc1O)c1ccc(NS(=O)(=O)c2cccc3cccnc23)cc1	-1.6	-1.14	76.6*	1.2	18.4	-4.5	23.8	.
COCCCn1c(=NC(C)=O)c(C#N)cc2c(=O)n3cccc(C)c3nc21	-4.7	-0.282	9.7	-1.1	-0.3	1.2	.	.
O=C(c1ccc(-c2cc(O)c3ncccc3c2)cc1)N1CCNCC1	.	.	34.6	0.4	1.2	-4.6	.	.
CCN1CCN(c2ccc(S(=O)(=O)N3CCCCC3)cc2NC(=O)/C=C/c2ccc([N+](=O)[O-])cc2)CC1	.	.	98.5*	5.2	4.2	15.1	91.7*	47.6*
Cc1nn(CC(=O)NCCCN2CCC(Cc3ccccc3)CC2)c(=O)c2cc(-c3ccccc3)nn12	.	.	95.6*	9.8	4.8	29.3	68.5*	41.0*
Cn1c(Oc2ccc(Cl)cc2)c(C=O)c2ccccc21	-15.0	-0.441	50.1*	-3.1	-6.7	0.0	41.4*	34.4
O=C(CSc1nc2nn(-c3ccccc3)c(=O)c-2c2n1CCCCC2)c1ccc(O)c(O)c1	.	.	22.5	1.0	2.7	14.0	.	.
Cc1cc(C)nc(CCNC(=O)c2cc(COc3ccccc3)on2)n1	.	.	-14.3	1.9	1.2	-2.0	.	.
CCOc1ccc2nc(C)cc(Nc3cccc([N+](=O)[O-])c3)c2c1	-16.3	-0.808	100.4*	2.2	9.4	8.4	99.6*	51.0*
COc1cc(/C=C/C(=O)c2cccc([N+](=O)[O-])c2)cc(OC)c1OC	8.3	-2.56	52.2*	19.1	-3.2	51.7*	22.4	.
N#CC1=C(N)OC2=C(CCC/C2=C/c2ccoc2)C1c1ccoc1 (stereo unspecified)	-32.3	0.392	.	.	.	.	.	.

Source: PubChem BioAssay (several laboratories)
